Compound activity from PubChem.
TDP2 absorb = human TDP2 enzyme inhibitors, primary screen, biochemical, epi absorbance, recombinant enzyme. T5PNP hydrolysis, p-nitrophenol absorbance 415 nm. inhibition, % at 12.8 µM. hit rate 0.34% among 370,000. AID 720702, 2013;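 active means inhibition above the mean of all tested compounds plus 3 SD, set per campaign, cut at about 25% in these data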
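Assay system: Recombinant human TDP2 | Quantity: 120 nM TDP2 per well | Incubation: 2 h at 37 °C | Signal: Epi absorbance | Evaluation: Percent inhibition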
PRMT1 inh = PRMT1 methyltransferase inhibitors, primary screen, biochemical, fluorescence polarization | inhibition, % at 2.79 µM | recombinant PRMT1, activity-based probe fluorescence polarization | Protein arginine N-methyltransferase 1 (Homo sapiens), Q99873 | hit rate 1.3% among 370,000 | AID 652257, 2013;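 active means inhibition above about 21% made by adding two undisclosed values, limit read from the data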
Target sequence (Q99873 whole entry, looked up): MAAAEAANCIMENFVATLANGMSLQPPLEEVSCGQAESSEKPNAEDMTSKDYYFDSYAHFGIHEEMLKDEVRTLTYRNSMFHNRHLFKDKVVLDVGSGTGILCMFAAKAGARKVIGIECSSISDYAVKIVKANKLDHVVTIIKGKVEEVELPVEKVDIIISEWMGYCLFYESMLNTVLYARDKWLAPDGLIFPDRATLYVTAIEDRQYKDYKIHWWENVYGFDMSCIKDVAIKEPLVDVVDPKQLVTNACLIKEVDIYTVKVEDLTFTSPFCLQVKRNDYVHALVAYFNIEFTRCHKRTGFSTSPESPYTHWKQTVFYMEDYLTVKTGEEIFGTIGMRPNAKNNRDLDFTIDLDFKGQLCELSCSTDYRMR
GSTO1 counter = inhibitors of recombinant GSTO1, primary screen, counter-screen for RBBP9 inhibitor project, biochemical, fluorescence polarization; Glutathione S-transferase omega-1 (Homo sapiens), P78417; activity-based probe fluorescence polarization; inhibition, % at 5.96 µM; hit rate 1.1% among 300,000;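 active means inhibition above the campaign mean inhibition plus 3 SD, cut at about 35% in these data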
Target sequence (P78417 whole entry, looked up): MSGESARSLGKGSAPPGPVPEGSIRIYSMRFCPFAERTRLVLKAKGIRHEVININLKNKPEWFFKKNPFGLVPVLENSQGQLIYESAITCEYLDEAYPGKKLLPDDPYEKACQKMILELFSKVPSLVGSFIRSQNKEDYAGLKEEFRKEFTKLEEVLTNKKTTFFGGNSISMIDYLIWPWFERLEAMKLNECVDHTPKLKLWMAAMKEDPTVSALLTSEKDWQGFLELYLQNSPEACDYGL
CTSL1 counter = Fasciola hepatica cathepsin L1 inhibitors, primary screen, counter-screen for PFM18AAP inhibitor project, biochemical, QFRET, fluorogenic peptide substrate; hit rate 0.49% among 300,000; recombinant F. hepatica cathepsin L1, Z-Leu-Arg-MCA fluorescence; AID 1906, 2009; inhibition, % at 5.96 µM;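 active means inhibition above the mean of all tested compounds plus 3 SD, set per screening campaign, cut at about 17% in these data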
PAD4 FP inh = human PAD4 inhibitors, primary screen, biochemical, fluorescence polarization, 1536-well format. Protein-arginine deiminase type-4 (Homo sapiens), Q9UM07. recombinant PAD4, RCA probe fluorescence polarization. inhibition, % at 6.36 µM. hit rate 0.41% among 330,000. AID 485272, 2010;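 active means percent inhibition above a cutoff equal to the mean of all tested compounds plus 3 SD, cut at about 15% in these data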
GSTO1 confirm = GSTO1 inhibitor hit confirmation, counter-screen for RBBP9 inhibitor project, biochemical, fluorescence polarization, triplicate | shares compounds with GSTO1 counter | recombinant GSTO1, probe fluorescence polarization | inhibition, % at 5.96 µM | hit rate 54% among 2,400 | AID 2176, 2009;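 active means inhibition above the primary screen's cutoff, its mean inhibition plus 3 SD, cut at about 35% in these data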;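 further: loss of polarization as inhibitors block binding of rhodamine sulfonate ester activity probe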
Large screens that a line does not name were inactive (follow-up assays come after a bar, where shown). Only some compounds are listed: those with a hit (about 2.5% of all), similar ones and a draw of the others.

CN(CCOC(=O)c1cc2ccccc2o1)C1CN(Cc2cn(Cc3ccccc3C(F)(F)F)nn2)S(=O)(=O)C1 (stereo unspecified)	none (no result: GSTO1 counter, CTSL1 counter, PAD4 FP inh)
O=C1CC(N2CCSCC2)C(=O)N1c1ccc(Br)cc1 (stereo unspecified)	none
C=CC(=O)NC1CCCCN(C(C)C)C1=O (stereo unspecified)	none (no result: GSTO1 counter, CTSL1 counter, PAD4 FP inh)
COc1cccc(OCc2nc(-c3cccc([N+](=O)[O-])c3)no2)c1	none
Cn1c(-c2ccccc2)cnc1SCC(=O)N1CCCc2ccccc21	none
CC(=O)c1ccc(NC(=O)c2ccc3nc(-c4ccco4)c(-c4ccco4)nc3c2)cc1	GSTO1 counter 68 (no result: TDP2 absorb, PRMT1 inh) | GSTO1 confirm inactive
O=C(NC1CCCCN(Cc2ccc(Cl)cc2)C1=O)C(c1ccccc1)c1ccccc1 (stereo unspecified)	none (no result: GSTO1 counter, CTSL1 counter, PAD4 FP inh)
Cc1ccc(S(=O)(=O)Oc2ccc(C3C4=C(CCCC4=O)N(CCC(=O)O)C4=C3C(=O)CCC4)cc2Cl)cc1	GSTO1 counter 61.8 | GSTO1 confirm 60.8
CCC(C)[C@H](NC(=O)OC(C)(C)C)C(=O)N[C@@H](Cc1ccccc1)C(=O)OC (stereo partly specified)	none (no result: GSTO1 counter, CTSL1 counter, PAD4 FP inh)
COc1ccc(CN2C(C(=O)NCC(C)C)CSCCS2(=O)=O)cc1 (stereo unspecified)	none (no result: GSTO1 counter, CTSL1 counter, PAD4 FP inh)
O=C1c2ccccc2C(=O)N1c1ccc(Cl)cc1	none (no result: TDP2 absorb, PRMT1 inh)
Cn1c(=NC(=O)CS(=O)(=O)c2ccccc2)sc2cc(F)ccc21	none (no result: GSTO1 counter, CTSL1 counter, PAD4 FP inh)
Cc1ccc(-c2csc3nc4cc(C(=O)NC5CCC(O)CC5)ccc4c(=O)n23)cc1 (stereo unspecified)	GSTO1 counter 39 | GSTO1 confirm inactive
O=C(CCc1ccccc1)N[C@H]1[C@@H](OC(=O)C2CC2)CCC[C@@]12C(=O)N(Cc1ccccc1)c1ccccc12	none (no result: GSTO1 counter, CTSL1 counter, PAD4 FP inh)
Cc1cc(C)c2c(CCl)cc(=O)oc2c1	GSTO1 counter 64.6 | GSTO1 confirm 96.6
CCC(=O)N1N=C(c2ccc(Cl)cc2)CC1c1ccco1 (stereo unspecified)	none
C#CCN1C(C(=O)OC)CN(CCCCCC)CCS1(=O)=O (stereo unspecified)	none (no result: GSTO1 counter, CTSL1 counter, PAD4 FP inh)
Cc1ccc(CNC(=O)COc2ccc(C)nc2[N+](=O)[O-])cc1	none
O=C(Nc1c(-c2ccccc2)nc2ncccn12)c1ccccc1	none (no result: GSTO1 counter, CTSL1 counter, PAD4 FP inh)
C=CCN1C(=O)[C@@H](CC(=O)NCc2cccs2)[C@]2(C(=O)OC)CCCCC=C12	none (no result: GSTO1 counter, CTSL1 counter, PAD4 FP inh)
CN(C)c1ccc(N2C(=O)CC(c3ccccc3)CC2=O)cc1	none
CN(Cc1ccccc1Cl)C(=O)CN1C(=O)C2(OCCCO2)c2ccccc21	none (no result: GSTO1 counter, CTSL1 counter, PAD4 FP inh)
CCCCC[n+]1ccn(C2=C([O-])c3ccccc3C(=O)/C2=N\S(=O)(=O)c2ccc(Br)cc2)c1	GSTO1 counter 47.3 | GSTO1 confirm inactive
CN1CCC(N[C@@H](Cc2c[nH]c3ccccc23)C(=O)NCC(c2ccccc2)c2ccccc2)(C(=O)NC2CCCCC2)CC1	none (no result: GSTO1 counter, CTSL1 counter, PAD4 FP inh)
Oc1ccc(N=Cc2ccc(OCc3ccccc3)cc2)cc1	PRMT1 inh 36, GSTO1 counter 86, CTSL1 counter 45 | GSTO1 confirm inactive
CC1CCN(CC(=O)N2c3ccccc3CC2C)CC1 (stereo unspecified)	none
CN1Cc2nnn(Cc3ccccc3)c2-c2ccccc2S1(=O)=O	none (no result: GSTO1 counter, CTSL1 counter, PAD4 FP inh)
O=C(NCc1ccccc1)c1ccc2nc(-c3ccco3)c(-c3ccco3)nc2c1	PRMT1 inh 44, GSTO1 counter 67 | GSTO1 confirm inactive
COc1cc(Cl)cc(C(c2c(C(=O)O)[nH]c3ccccc23)c2c(C(=O)O)[nH]c3ccccc23)c1O	none
OCCCN1CCC2(CCC(c3ccccc3)CC2)C1 (stereo unspecified)	none (no result: GSTO1 counter, CTSL1 counter, PAD4 FP inh)
COc1ccccc1C(=O)NC(=S)Nc1ccccc1N1CCCC1	GSTO1 counter 40 | GSTO1 confirm inactive
Cc1ccc(NC(=O)[C@@H]2CC(=O)O[C@@H]2c2ccccc2)cc1C	none (no result: GSTO1 counter, CTSL1 counter, PAD4 FP inh)
O=C(OCC(=O)N1CCCC1=O)c1nc(Cl)c(Cl)c(Cl)c1Cl	GSTO1 counter 40 | GSTO1 confirm inactive
Cc1ccc(-c2cc(-c3nnc(SCC(=O)N4c5ccccc5Sc5ccc(Cl)cc54)n3N)[nH]n2)cc1	none (no result: GSTO1 counter, CTSL1 counter, PAD4 FP inh)
COC(=O)Cc1c(C)[nH]n(-c2cc(Cl)cc(Cl)c2)c1=O	GSTO1 counter 46.7 | GSTO1 confirm inactive
O=C1CC(CC(=O)N/N=C/c2ccccc2[N+](=O)[O-])=NN1	GSTO1 counter 52, CTSL1 counter 18 | GSTO1 confirm inactive
COc1ccc2ccccc2c1/C=N/Nc1ccc(Cl)c(C(=O)O)c1	none
O=C(c1ccc2nc(-c3ccco3)c(-c3ccco3)nc2c1)N1CCN(c2ncccn2)CC1	PRMT1 inh 35, GSTO1 counter 68 | GSTO1 confirm inactive
Nn1c(SCC(=O)Nc2nccs2)nnc1-c1cc(-c2ccc(F)cc2)n[nH]1	none (no result: GSTO1 counter, CTSL1 counter, PAD4 FP inh)
CC(=O)N(Cc1ccc(F)cc1)C1=C(NCCc2ccccc2)C(=O)c2ccccc2C1=O	GSTO1 counter 44 | GSTO1 confirm 46
O=C(Cc1cc(=O)[nH][nH]1)N/N=C/C(Cl)=C/c1ccccc1	GSTO1 counter 54.0 | GSTO1 confirm inactive
O=C(CCl)Nc1cccc2ncccc12	GSTO1 counter 68.9 | GSTO1 confirm 76.7
CCCCCCN1CCS(=O)(=O)N(Cc2ccc(C)cc2)C(C(=O)OC)C1 (stereo unspecified)	none (no result: GSTO1 counter, CTSL1 counter, PAD4 FP inh)
CC1=NN(c2ccccc2)C(=O)/C1=C\N(O)c1ccccc1	GSTO1 counter 47.6 | GSTO1 confirm 40.6
CC(C)OC(=O)C1=CNCC(C)(C)c2c1[nH]c1cc(F)ccc21	none (no result: GSTO1 counter, CTSL1 counter, PAD4 FP inh)
COc1ccc(OC)c(NC(=O)NC2(C(F)(F)F)Oc3ccccc3O2)c1	GSTO1 counter 56 | GSTO1 confirm inactive
